The list is not random: actives were taken first. Their share in the collection is about 2.9%.
PG9 Ab binder: small molecules binding HIV-1 gp120 antibody PG9. TR-FRET gp120-PG9 antibody binding. hit rate 0.43% among 360,000. inhibition, % at 6.7 µM; in the data active = inhibition above about 8.5%
NR1D1 modulator: Rev-erb alpha (human) modulation; Rev-erbα–FITC-DNA binding, fluorescence polarization, 90 min; activity, % at 10 µM; hit rate 0.79% among 370,000; AID 1259318;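 active = activity above about 14%, limit read from the data; passing the limit was not always enough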;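 note: 0% = DMSO wells with 35 nM protein and 100% = DMSO wells with 750 nM protein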
Target sequence (P20393 whole entry, looked up): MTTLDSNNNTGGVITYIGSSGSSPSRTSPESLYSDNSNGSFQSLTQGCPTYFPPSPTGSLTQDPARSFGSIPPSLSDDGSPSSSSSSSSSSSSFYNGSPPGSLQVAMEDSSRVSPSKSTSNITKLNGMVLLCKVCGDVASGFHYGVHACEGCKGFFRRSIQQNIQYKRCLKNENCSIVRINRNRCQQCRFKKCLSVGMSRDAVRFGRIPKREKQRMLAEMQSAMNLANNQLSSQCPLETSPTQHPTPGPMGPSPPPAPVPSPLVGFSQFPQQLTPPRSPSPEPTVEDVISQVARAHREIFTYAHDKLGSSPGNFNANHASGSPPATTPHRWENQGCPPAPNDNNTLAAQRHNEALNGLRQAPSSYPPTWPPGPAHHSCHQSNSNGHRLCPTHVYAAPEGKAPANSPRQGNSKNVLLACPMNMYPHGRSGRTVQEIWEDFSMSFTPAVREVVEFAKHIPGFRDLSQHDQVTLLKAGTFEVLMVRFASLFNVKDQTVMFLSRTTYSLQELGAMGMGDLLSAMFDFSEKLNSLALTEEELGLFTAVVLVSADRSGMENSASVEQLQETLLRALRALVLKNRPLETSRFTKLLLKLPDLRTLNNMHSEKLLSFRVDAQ
beta cell repl: inducers of beta-cell replication in MIN6 cells. MIN6 cells proliferation, ATPlite luminescence, 48 h; cells starved in 0.2% serum; 100% = growth in 10% serum. proliferation, % at 10 µM. hit rate 0.29% among 330,000;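 active = compounds whose signal lies at least 3.5 SD above the mean of all wells on their plate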;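 note: 0% = DMSO-treated cells in low-serum medium and 100% = 10% serum control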
hiPSC survival: increases survival of single human iPS cells; hiPSC single-cell survival, ATPlite luminescence; 100% = ROCK inhibitor wells, 0% = DMSO; survival enhancement, % at 20 µM; hit rate 0.044% among 360,000; AID 602274; in the data active = survival enhancement above about 18%;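 note: cells exposed to compounds for 16 hours before the ATP read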
H9c2 TAG inh: inhibitors of triacylglycerol accumulation; H9c2 cells, Nile Red lipid (TAG) fluorescence; cells loaded with 200 µM oleic acid; inhibition, % at 12.5 µM; hit rate 0.66% among 230,000; AID 651582;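 active = pattern-corrected inhibition of lipid staining of at least 50% with the nuclear-stain viability signal not falling by more than 50%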;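 note: 0% = DMSO wells and 100% = triacsin C control wells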
T cruzi repl: blocks replication of Trypanosoma cruzi; T. cruzi beta-gal in NIH3T3, luminescence, 90 h; inhibition, % (test concentration not listed); hit rate 1.4% among 300,000; AID 1885;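 active = mean inhibition across valid replicates above about 55%, limit read from the data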;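 note: signal also drops with host cell toxicity which is not excluded here; 0% = plate median of DMSO wells and 100% = zero luminescence signal; higher percent means less beta-gal luminescence so fewer parasites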
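Incubation – ≥90 h infection period, 3 h prior cell attachment · System – NIH/3T3 fibroblasts plus reporter T. cruzi · Doses – compound pinned at 50 nL/well, DMSO · Read-out basis – percent inhibition of parasite-derived β-gal signal · Signal – luminescent β-galactosidase signal after 60 min lysis · Also added – 5000 T. cruzi trypomastigotes/well · Medium – Low-serum DMEM with 2% FBS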
Active calls of the source: *; . = no result shown.

SMILES	PG9 Ab binder	NR1D1 modulator	beta cell repl	hiPSC survival	H9c2 TAG inh	T cruzi repl
O=C(/C=C/c1cc[n+](CC(=O)c2ccc3cccc4c3c2CC4)cc1)c1ccc2cccc3c2c1CC3	.	.	-7.3	-1.0	29.8	62.8*
O=C(NC1CCCCC1)C(c1cccs1)N(C(=O)Cc1c[nH]c2ccccc12)c1ccc(F)cc1 (centres undefined)	-1.4	4.0	-5.6	5.7	.	57.0*
CCN(CC)CCNC(=O)c1cc2c(=O)n(CC)c3ccccc3c2s1	-1.3	-1.3	-2.8	-0.8	.	5.8
CCOC(=O)c1c(C)nc(C(Cl)(Cl)Cl)nc1N	-0.4	-7.0	1.2	-0.4	9.6	-6.7
CCOC(=O)c1c(NC(=O)CC)sc2c1CCN(Cc1ccccc1)C2	-1.4	4.6	-3.4	-0.4	-14.4	43.5
COCC1CCCCN1Cc1cn[nH]c1-c1ccc2cc(OC)ccc2c1 (centres undefined)	-2.6	-6.2	-1.1	-1.0	.	70.5*
Cc1ccc[n+](CC(=O)Nc2cccc(Cl)c2)c1	-0.4	5.6	0.8	0.4	.	1.6
COc1cc(-c2nc3ccccc3nc2-c2ccc(O)c(OC)c2)ccc1O	-1.9	4.0	1.4	-0.1	.	9.1
Cc1cc(NC(=O)CCCn2cnc([N+](=O)[O-])n2)no1	-0.3	-10.0	0.5	0.0	2.4	57.9*
CC1=C/C(=N\NC(=S)NCc2ccccc2)CC1	0.5	-1.6	-1.0	-0.9	-3.2	69.3*
O=C(OCn1ncc(Br)c(Br)c1=O)c1ccccc1Cl	.	.	-3.6	35.2*	128.0	58.6*
Cc1nnc(-c2cnn(C)c2N)n1Cc1ccc(Cl)cc1	-1.8	7.0	-1.0	-1.4	7.2	-6.2
C=C(C)c1cccc(C(C)(C)NC(=O)N2CCCC(C(N)=O)C2)c1 (centres undefined)	-0.3	5.3	-1.9	0.8	-3.9	-16.9
O=C(c1ccccc1)C1CCN(C(=O)c2ccco2)CC1	-1.2	-4.0	0.1	-0.5	-12.8	-1.0
Cc1nc2ccc(S(=O)(=O)NCC(=O)N3CCc4ccccc43)cc2s1	0.7	-7.7	8.2	-0.5	-8.9	-5.2
COc1ccc(NC(=O)C2CCCNC2)cc1OCC(C)C (centres undefined)	1.1	5.6	-3.5	-1.3	10.3	2.7
Clc1ccccc1Sc1cnc2ccccc2n1	5.4	10.8	-0.1	-0.5	.	-2.1
O=C(N/N=C\c1ccc(-c2ccc([N+](=O)[O-])cc2)o1)C1COc2ccccc2O1 (centres undefined)	0.8	8.0	0.0	-0.1	.	59.3*
COc1ccc(N/C=C2/Sc3ccccc3NC2=O)cc1	-7.7	1.3	4.3	-2.4	.	67.9*
CCOP(=O)(OCC)c1nc(-c2cccc3ccccc23)oc1NCc1ccccc1	2.0	0.5	-5.8	-0.8	.	3.1
O=C(Nc1c2c(nn1-c1ccc(F)cc1)CS(=O)(=O)C2)C1CCCC1	-1.8	8.1	0.3	-0.4	.	-2.1
CCOc1cc(CNCCSc2nnnn2C)cc(Br)c1OCc1ccccc1F	-2.0	-3.7	-3.5	4.4	.	67.9*
COc1cccc(CC(=O)OCC(=O)c2cc(OC)ccc2OC)c1	-0.2	2.9	-1.9	-0.5	-6.7	.
CCC(NC(=O)Nc1nnc(C(F)(F)F)s1)(C(F)(F)F)C(F)(F)F	0.4	-5.1	-5.4	-2.4	-48.1	62.4*
CCc1cccc(C)c1NC(=O)c1cccnc1	-0.8	-3.7	0.1	1.0	2.9	-6.6
Cc1ccn2c(Nc3ccccc3C)c(-c3ccncc3)nc2c1	0.9	2.7	0.0	1.1	.	60.6*
NC(=S)N=Nc1c(O)[nH]c2ccccc12	-3.2	2.7	0.0	0.4	.	-5.8
Cc1cccc(Nc2c([N+](=O)[O-])cc(C(=O)N3CC(=O)Nc4ccccc43)cc2[N+](=O)[O-])c1	-0.6	9.0	0.6	1.4	18.8	83.9*

Assay outcomes deposited in PubChem BioAssay by several laboratories.
